Calls of active or inactive are those of the source. The calls are words filed in the database; no cut-off is given here.
Columns and labels:
[1] = target: T1, Kynurenine/alpha-aminoadipate aminotransferase, mitochondrial (Homo sapiens, UniProt Q8N5Z0); assay: Inhibition of human recombinant KAT2 assessed as conversion of L-kynurenine into kynurenic acid after 15 to 20 hrs
Summary of the method: (§1)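 Human and rat KAT II enzyme assays run with 30 nM enzyme; IC50 reported as geometric mean of at least three independent determinations (some n = 1 or 2).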
Target sequence in this assay (Q8N5Z0 whole entry): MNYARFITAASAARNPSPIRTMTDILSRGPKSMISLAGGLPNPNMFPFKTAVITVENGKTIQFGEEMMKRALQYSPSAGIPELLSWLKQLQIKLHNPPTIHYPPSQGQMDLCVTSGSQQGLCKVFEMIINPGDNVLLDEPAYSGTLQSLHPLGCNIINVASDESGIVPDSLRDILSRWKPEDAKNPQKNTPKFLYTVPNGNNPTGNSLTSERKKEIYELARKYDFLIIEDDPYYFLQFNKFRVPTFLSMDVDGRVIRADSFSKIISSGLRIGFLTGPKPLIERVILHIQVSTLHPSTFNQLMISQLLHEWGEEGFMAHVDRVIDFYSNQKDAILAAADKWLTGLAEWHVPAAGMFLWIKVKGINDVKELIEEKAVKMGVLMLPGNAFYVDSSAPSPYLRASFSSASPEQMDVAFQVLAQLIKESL

[2] = target: Kynurenine/alpha-aminoadipate aminotransferase, mitochondrial (Rattus norvegicus, UniProt Q64602); assay: Inhibition of rat recombinant KAT2 assessed as conversion of L-kynurenine into kynurenic acid after 15 to 20 hrs; summary of the method: as §1
Chain of Kynurenine/alpha-aminoadipate aminotransferase, mitochondrial (Rattus norvegicus, UniProt Q64602) (Q64602 whole entry): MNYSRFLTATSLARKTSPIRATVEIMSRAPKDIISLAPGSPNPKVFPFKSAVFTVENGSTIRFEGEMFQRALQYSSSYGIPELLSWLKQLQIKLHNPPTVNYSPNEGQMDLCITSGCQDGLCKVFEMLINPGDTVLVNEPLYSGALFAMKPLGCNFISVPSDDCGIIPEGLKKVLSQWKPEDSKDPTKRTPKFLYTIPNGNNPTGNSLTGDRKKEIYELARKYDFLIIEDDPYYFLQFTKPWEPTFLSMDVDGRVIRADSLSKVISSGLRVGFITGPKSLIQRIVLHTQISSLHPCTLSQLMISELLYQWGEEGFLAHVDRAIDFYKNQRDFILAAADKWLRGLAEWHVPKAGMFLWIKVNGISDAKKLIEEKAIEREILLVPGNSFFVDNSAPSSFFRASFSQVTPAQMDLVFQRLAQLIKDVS

[3] = target: Kynurenine/alpha-aminoadipate aminotransferase, mitochondrial (Rattus norvegicus) (UniProt Q64602); assay: Ratio of Kinact to Ki for rat recombinant KAT2 using L-kynurenine as substrate
Chain of Kynurenine/alpha-aminoadipate aminotransferase, mitochondrial (Rattus norvegicus) (Q64602 30-425 limits assumed): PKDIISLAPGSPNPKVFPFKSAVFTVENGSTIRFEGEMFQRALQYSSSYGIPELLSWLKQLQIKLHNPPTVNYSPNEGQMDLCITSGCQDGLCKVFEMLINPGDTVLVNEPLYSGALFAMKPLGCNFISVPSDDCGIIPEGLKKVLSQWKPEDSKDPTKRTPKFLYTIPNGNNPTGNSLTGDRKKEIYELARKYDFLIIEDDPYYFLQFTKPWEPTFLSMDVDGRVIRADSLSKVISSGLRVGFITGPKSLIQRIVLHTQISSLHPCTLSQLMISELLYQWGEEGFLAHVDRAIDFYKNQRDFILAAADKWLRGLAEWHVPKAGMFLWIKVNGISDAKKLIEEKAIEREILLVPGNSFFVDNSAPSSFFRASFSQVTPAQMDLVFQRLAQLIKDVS
Summary of the method: (§2)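 Second-order rate constant kinact/Ki determined for human and rat KAT II; values are geometric or arithmetic means of at least three experiments (some n = 2).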

[4] = target: T1, Kynurenine/alpha-aminoadipate aminotransferase, mitochondrial; assay: Ratio of Kinact to Ki for human recombinant KAT2 using L-kynurenine as substrate; summary of the method: as §2
Target sequence in this assay (Q8N5Z0 30-425 limits assumed): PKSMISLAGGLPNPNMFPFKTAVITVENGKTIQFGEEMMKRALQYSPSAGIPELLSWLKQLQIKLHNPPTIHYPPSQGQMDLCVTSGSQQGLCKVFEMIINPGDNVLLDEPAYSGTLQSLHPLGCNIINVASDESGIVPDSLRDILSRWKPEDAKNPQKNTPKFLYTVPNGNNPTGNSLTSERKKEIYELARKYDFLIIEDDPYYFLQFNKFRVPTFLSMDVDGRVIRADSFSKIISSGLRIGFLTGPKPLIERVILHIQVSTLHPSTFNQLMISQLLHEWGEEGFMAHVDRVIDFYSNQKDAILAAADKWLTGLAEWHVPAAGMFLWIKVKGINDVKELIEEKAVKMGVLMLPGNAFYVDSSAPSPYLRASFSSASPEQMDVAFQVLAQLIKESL

[5] = Drug level in Sprague-Dawley rat cerebrospinal fluid at 10 mg/kg, sc after 0.25 hrs; assay type: ADME, organism-based; parameters: dose 10 mg/kg, route subcutaneous; conditions: read-out: Drug uptake
Summary of the method: (§3)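 Rats dosed 10 mg/kg subcutaneously; drug levels measured in CSF and plasma/brain at 0.25 h post-dose; free levels derived using measured rat brain and plasma unbound fractions.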

Brain = assay: Free brain concentration in Sprague-Dawley rat at 10 mg/kg, sc after 0.25 hrs; assay type: ADME, organism-based; parameters: dose 10 mg/kg, route subcutaneous; conditions: in vivo; summary of the method: as §3
Plasma = assay: Free plasma concentration in Sprague-Dawley rat at 10 mg/kg, sc after 0.25 hrs; assay type: ADME, organism-based; parameters: dose 10 mg/kg, route subcutaneous; conditions: in vivo; summary of the method: as §3
[6] = Fraction unbound in rat brain at 1 uM by equilibrium dialysis method; assay type: ADME, tissue-based
[7] = Fraction unbound in rat plasma at 1 uM by equilibrium dialysis method; assay type: ADME, cell-free
[8] = target: T2, Kynurenine--oxoglutarate transaminase 1 (Homo sapiens, UniProt Q16773); assay: Inhibition of human KAT1
T2 sequence (Q16773 whole entry): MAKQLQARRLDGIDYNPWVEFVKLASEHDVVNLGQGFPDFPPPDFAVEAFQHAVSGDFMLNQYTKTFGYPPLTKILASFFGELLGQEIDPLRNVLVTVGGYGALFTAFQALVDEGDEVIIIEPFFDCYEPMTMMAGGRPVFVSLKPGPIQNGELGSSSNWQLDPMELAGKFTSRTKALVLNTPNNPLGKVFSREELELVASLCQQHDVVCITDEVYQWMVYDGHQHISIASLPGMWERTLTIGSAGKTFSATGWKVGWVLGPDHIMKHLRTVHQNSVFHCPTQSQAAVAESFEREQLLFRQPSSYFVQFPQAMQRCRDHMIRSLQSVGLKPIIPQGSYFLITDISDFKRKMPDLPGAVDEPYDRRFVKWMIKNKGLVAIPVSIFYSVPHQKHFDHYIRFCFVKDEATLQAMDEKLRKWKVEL

[9] = target: Kynurenine--oxoglutarate transaminase 3 (Homo sapiens, UniProt Q6YP21); assay: Inhibition of human KAT3
Chain of Kynurenine--oxoglutarate transaminase 3 (Q6YP21 whole entry): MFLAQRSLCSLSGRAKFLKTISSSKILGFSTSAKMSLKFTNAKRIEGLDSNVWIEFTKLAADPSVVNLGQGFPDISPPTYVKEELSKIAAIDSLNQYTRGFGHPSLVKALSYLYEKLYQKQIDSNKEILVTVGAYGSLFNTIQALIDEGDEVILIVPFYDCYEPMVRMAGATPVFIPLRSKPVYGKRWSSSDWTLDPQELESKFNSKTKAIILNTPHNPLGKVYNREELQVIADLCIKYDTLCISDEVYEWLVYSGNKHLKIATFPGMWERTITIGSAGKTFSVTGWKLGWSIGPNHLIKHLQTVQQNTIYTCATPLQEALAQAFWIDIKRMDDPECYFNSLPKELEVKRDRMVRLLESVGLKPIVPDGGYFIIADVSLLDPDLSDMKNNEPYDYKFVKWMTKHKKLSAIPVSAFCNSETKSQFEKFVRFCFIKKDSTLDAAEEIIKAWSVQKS

[10] = Inhibition of human KAT4
[11] = Lipophilicity, log D of the compound; assay type: physicochemical; conditions: octanol/water
[12] = Ratio of free drug level in plasma to brain in Sprague-Dawley rat at 10 mg/kg, sc after 0.25 hrs; assay type: ADME, organism-based; parameters: dose 10 mg/kg, route subcutaneous; conditions: in vivo
Summary of the method: (§4)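 Rat dosed 10 mg/kg sc; drug concentrations in plasma, brain and CSF measured at 0.25 h. Free plasma and free brain levels corrected using fraction unbound from rat plasma protein binding and brain binding assays. Exposure ratios taken from free plasma, free brain and CSF concentrations.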

[13] = Ratio of free drug level in cerebrospinal fluid to brain in Sprague-Dawley rat at 10 mg/kg, sc after 0.25 hrs; assay type: ADME, organism-based; parameters: dose 10 mg/kg, route subcutaneous; conditions: in vivo; summary of the method: as §4
Rattus norvegicus [14] = assay: Reduction of […] level in freely moving Sprague-Dawley rat dialysates from prefrontal cortex at 10 mg/kg, sc after 1 hr by microdialysis analysis relative to control; assay type: functional; parameters: scale not given: the % may be the effect or the level left; conditions: route subcutaneous
Summary of the method: (§5)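 Freely moving rats given 10 mg/kg sc at time 0; KYNA in prefrontal cortex dialysates monitored over time by microdialysis; expressed as percent of each animal's basal KYNA, means ± SEM, n = 11–14 per group.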

Rattus norvegicus [15] = assay: Reduction of […] level in freely moving Sprague-Dawley rat dialysates from prefrontal cortex at 10 mg/kg, sc after 20 hrs by microdialysis analysis; assay type: functional, organism-based; parameters: dose 10 mg/kg; summary of the method: as §5

IC50 [1] [nM] | IC50 [2] [nM] | Ratio [3] [M⁻¹ s⁻¹] | Ratio [4] [M⁻¹ s⁻¹] | Compound | also measured
> 10000 | > 10000 |  |  | CC1(N)Cc2ccccc2N(O)C1=O (configuration not stated) | 
29 | 118 | 1170 | 28300 | N[C@H]1Cc2ccc(Cl)cc2N(O)C1=O | 
> 10000 |  |  |  | N[C@H]1Cc2ccccc2NC1=O | 
1050 | > 10000 |  |  | Cc1cccc2c1N(O)C(=O)[C@@H](N)C2 | 
29 | 488 | 102 | 15300 | N[C@H]1Cc2cc(C(F)(F)F)ccc2N(O)C1=O | 
319 | > 10000 |  |  | Cc1cccc2c1C[C@H](N)C(=O)N2O | 
219 | 1170 |  |  | N[C@@H]1Cc2ccccc2N(O)C1=O | 
40 | 631 | 57 | 5310 | N[C@H]1Cc2cccc(F)c2N(O)C1=O | 
36 | 258 | 465 | 19000 | N[C@H]1Cc2cc(Cl)ccc2N(O)C1=O | 
179 | > 4920 |  | 1940 | COc1cccc2c1C[C@H](N)C(=O)N2O | 
22 | 137 | 1840 | 31700 | COc1ccc2c(c1)N(O)C(=O)[C@@H](N)C2 | 
37 | 368 | 590 | 33400 | Cc1ccc2c(c1)N(O)C(=O)[C@@H](N)C2 | 
> 10000 | > 10000 |  |  | CON1C(=O)[C@@H](N)Cc2ccccc21 | 
30 | 402 | 167 | 11900 | Cc1ccc2c(c1)C[C@H](N)C(=O)N2O | 
45 | 2060 |  | 6680 | N[C@H]1Cc2c(F)cccc2N(O)C1=O | 
252 | > 10000 |  | 42 | N[C@H]1Cc2cccc(Cl)c2N(O)C1=O | 
23 | 263 | 573 | 18500 | N[C@H]1Cc2ccccc2N(O)C1=O | concentration at 0.25 h [5]: 4.06 µM; Drug uptake(free) (Brain): 3.76 µM; Cp(f) (Plasma): 10.2 µM; fraction unbound at 1 µM [6]: 0.393; fraction unbound at 1 µM [7]: 0.893; IC50 [8]: 22000 nM; IC50 [9]: 11000 nM; IC50 [10]: > 50000 nM; logD [11]: -0.7; Ratio [12]: 2.7; Ratio [13]: 1.1; Activity (Rattus norvegicus [14]): 50%; Activity (Rattus norvegicus [15]): inactive
572 | > 10000 |  | 21.3 | COc1cccc2c1N(O)C(=O)[C@@H](N)C2 | 
349 | > 7970 |  | 9.5 | N[C@H]1Cc2c(Cl)cccc2N(O)C1=O | 
> 10000 | > 10000 |  |  | N[C@H]1Cc2c(cccc2C(F)(F)F)N(O)C1=O | 
174 | > 6810 |  | 541 | N[C@H]1Cc2cccc(C(F)(F)F)c2N(O)C1=O | 
 | > 1330 |  |  | C[C@H]1c2ccccc2N(O)C(=O)[C@H]1N | 

From ChEMBL document CHEMBL2046387, “Discovery of Brain-Penetrant, Irreversible Kynurenine Aminotransferase II Inhibitors for Schizophrenia” (ACS Med Chem Lett, 2012)
